LGR2 inh: blocks bursicon-induced cAMP signaling via Drosophila LGR2; actives 0.35% (n = 380,000); HEK293 LGR2, CRE-luciferase, bursicon-stimulated, 4 h; inhibition, % at 9.99 µM;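 active = drop in luminescence signal, shown as inhibition above about 50% in the replicate tests, limit read from the data, passing the limit was not always enough; inconclusive = probably only some replicates passing the limit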;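 also: agonist challenge used bursicon conditioned medium at about half maximal strength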
TROY signal inh: TROY signaling inhibition | inhibition, % at 10 µM | actives 0.98% (n = 360,000) | Q293 LMP1-TROYcd NF-kB luciferase reporter, 4 h;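 active = compounds whose plate-normalised and pattern-corrected inhibition of the luciferase reporter signal at the single screening dose is 50% or more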
TWEAK Fn14 block: inhibitors of TWEAK-Fn14 interaction signaling | actives 2% (n = 360,000) | TWEAK-stimulated Fn14 reporter cells, luciferase luminescence, 8 h | inhibition, % at 10 µM | AID 1159606; in the data active = inhibition above about 50%
XiGFP reactiv: X-chromosome reactivation activator; XiGFP mouse fibroblasts, % GFP-positive cells imaging, 3 d; cells co-treated with 5-aza-dC sensitizer; scaled so ellipticine positive control = 100%; AID 743238; actives 0.055% (n = 360,000); activation, % at 7.58 µM;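 active = mean normalized replicate activation at least 10% and every replicate at or above 10%; inconclusive = only one of the two criteria met; inactive = mean below 10% and not all replicates reach 10%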;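 also: 0% = median of on-plate neutral control wells and 100% = ellipticine 6 µM median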
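System: XiGFP fibroblasts, SV40-immortalized. Medium: DMEM plus 5-aza-dC sensitizer. Doses: single point. Timing: 3 d treatment, 15 min room-temperature fixation. Control set: ellipticine 6 µM.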
CaV13 FRET inh: Primary screen for inhibitors of IQ motif and Ca2+-dependent inactivation inhibitor domain binding in CACNA1D, Förster resonance energy transfer in living cells, …; HEK cells, CFP/YFP FRET ICDI-IQ, plate reader, 10 min; percent FRET-ratio fall versus neutral wells; inhibition, % at 12.3 µM; actives 0.098% (n = 340,000);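 active = mean replicate inhibition of at least 30% and at least 1% of replicates passing that level; inconclusive = only one of the two criteria is met; inactive = neither criterion is met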;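 also: 0% = median of the neutral control wells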
* marks the source's active call; other numbers are inactive results; u = inconclusive; x = no result given. Most compounds without a hit are left out; they make up all but 2% or so of the library.

SMILES | LGR2 inh | TROY signal inh | TWEAK Fn14 block | XiGFP reactiv | CaV13 FRET inh
c1ccc(-c2nc(-c3ccncc3)no2)cc1 | -37 | -44 | -4 | x | x
c1ccc2c(c1)[nH]c1c(N3CCC4(CC3)OCCO4)ncnc12 | x | 9 | 21 | x | x
CC=Cc1ccc2n(c1=O)C[C@@H]1[C@@H](CO)[C@H](C(=O)NCC3CC3)N(C(=O)CC3CC3)[C@H]21 (mixture of isomers) | 15 | x | x | 0 | x
Nc1nc(Nc2ccccc2)sc1C(=O)c1ccccc1 | 71* | 20 | 62* | 0 | -3
O=S(=O)(NC(=NC1CCCCC1)c1ccccc1F)c1ccccc1 | 0 | -7 | 63* | 0 | -3
CC(C)NC(=O)Nc1ccc2c(c1)C(=O)N(C)[C@@H]1CC[C@@H](CC(=O)Nc3ccccc3)O[C@H]1CO2 | -1 | x | x | 0 | x
S=C(Nc1cccc(Cl)c1)Nc1cccc2cnccc12 | x | 34 | 76* | x | x
N#C[C@H]1[C@H](c2ccc(C#Cc3ccccc3F)cc2)[C@H](CO)N1C(=O)C1CC1 | 62* | x | x | 0 | x
CN(C)CCCNC(=O)[C@H]1[C@H](CO)[C@H]2Cn3c(cccc3=O)[C@@H]1N2C(=O)Nc1cc(F)ccc1F | 3 | x | x | 0 | x
O=C(CCN1CCCCC1)NCC[C@@H]1CC[C@@H](NC(=O)Nc2ccc(Cl)cc2)[C@H](CO)O1 | -4 | x | x | 0 | x
Fc1ccc2[nH]c3c(NCc4ccccc4)ncnc3c2c1 | 15 | 52* | 44 | 0 | -5
O=S1(=O)CCC(NC(=S)NC2CCS(=O)(=O)C2)C1 (configuration not stated) | 17 | 10 | 12 | 0 | -3
CCN1/C(=C/C=C/c2oc3ccc(-c4ccccc4)cc3[n+]2CC)Oc2ccc(-c3ccccc3)cc21 | 37 | -1 | 56* | 103* | -148
CCOc1ccc(C(=O)N/N=C/c2cccc3cccnc23)cc1 | x | -69 | -52 | x | -6
COC(=O)[C@]1(C)CCC[C@@]2(C)C3CC[C@@]4(C)C[C@]3(CCC21)CC(=O)N4 (some centres not stated) | 12 | 1 | -15 | 0 | -9
O=C(O)CCCNS(=O)(=O)c1ccc2ccccc2c1 | x | 0 | -4 | x | -6
O=C(C[C@@H]1CC[C@@H]2[C@H](COC[C@@H](O)CN2C(=O)Nc2ccc(Cl)cc2)O1)NC1Cc2ccccc2C1 | -11 | x | x | 0 | x
O=C(Nc1ccccc1Cl)C1CCCN(S(=O)(=O)c2cccc3cccnc23)C1 (configuration not stated) | 1 | 6 | -9 | 0 | -2
Cc1ccc(CSc2nc(N)cc(=O)[nH]2)cc1 | 3 | 6 | -6 | 0 | -5
OC(c1ccccc1)(c1ccccc1)C1CCN(CCCOc2ccc(C(F)(F)F)cc2)CC1 | 107* | x | x | 0 | -8
Cc1nc2ccc(NC(=O)c3ccc(Cl)c(S(=O)(=O)N(C)c4ccccc4)c3)cc2s1 | 7 | 56* | 96* | 0 | -3
O=c1cc(-c2ccc(O)cc2)oc2ccc3ccccc3c12 | 100* | 88* | 102* | 0 | -7
CCC(=O)N(C)C[C@@H]1Oc2cc(-c3ccccc3F)ccc2S(=O)(=O)N([C@@H](C)CO)C[C@@H]1C | -7 | x | x | 0 | x
C[N+](C)(C)CCN(Cc1ccc(Cl)cc1)c1ccccn1 | x | 12 | 5 | x | -3
O=C(NC12CCC(O)C(SC1)/C2=N/O)c1ccccc1 (configuration not stated) | x | -8 | 83* | x | -5
SMILES | LGR2 inh | TROY signal inh | TWEAK Fn14 block | XiGFP reactiv | CaV13 FRET inh
C[C@@H]1CCCCO[C@H](CN(C)Cc2ccc(C(=O)Nc3ccccc3N)cc2)[C@@H](C)CN([C@H](C)CO)C(=O)c2cc(N(C)C)ccc2O1 | x | x | x | 1 | x
O=C(C[C@@H]1C[C@H]2c3cc(NC(=O)Cc4ccncc4)ccc3O[C@H]2[C@@H](CO)O1)NCCN1CCCCC1 | 21 | x | x | 0 | x
COCC(=O)N1CC(=O)N2[C@@H](CO)[C@@H](c3ccc(-c4cccnc4)cc3)[C@@H]2C1 | 6 | x | x | 1 | x
Cc1cc(Nc2ccc(C)c(C)c2)c2ccccc2n1 | 14 | -12 | -25 | 0 | -3
Nc1nc(N)nc(-c2cc(O)ccc2O)n1 | 35 | 19 | 32 | 0 | -2
O=[N+]([O-])c1ccc(N/N=C/c2sc(N3CCOCC3)nc2-c2ccccc2)c(S(=O)(=O)Nc2ccccc2Cl)c1 | u | 49 | 69* | 0 | -7
COCC#Cc1ccc([C@H]2[C@H]3CN(C(=O)C4CCOCC4)CC(=O)N3[C@H]2CO)cc1 | -15 | x | x | 0 | x
O=C1/C(=C/c2cccnc2)SC(=S)N1N1CCOCC1 | 10 | -11 | 2 | 0 | -2
CCOC(=O)c1sc2ccccc2c1NC(=O)c1coc2ccccc2c1=O | -12 | 30 | 57* | 0 | -5
COc1ccccc1CNC(=O)C[C@H]1C[C@H]2c3cc(NC(=O)CC4CC4)ccc3O[C@H]2[C@@H](CO)O1 | -14 | x | x | 0 | x
COc1cccc(C=NNc2ccc([N+](=O)[O-])cn2)c1OC | -49 | -36 | -51 | 1 | -5
CCc1ccc(C(=O)Nc2nc(C)cs2)s1 | 9 | 14 | 63* | 0 | -6
CC(=O)c1ccc(-n2c(C)c(C(C)=O)c3cc(O)ccc32)cc1 | 13 | 13 | 43 | 0 | -4
Cc1noc(C)c1NC(=O)N(C)C[C@@H]1Oc2c(NC(=O)C3CC3)cccc2C(=O)N([C@@H](C)CO)C[C@@H]1C | -6 | x | x | 0 | x
C/C(=C\c1cccc(Cl)c1Cl)C(=O)c1c(C)cc(C)[nH]c1=O | 11 | 21 | 72* | 0 | -2
S=C(Nc1cccc2ccccc12)Nc1cccc2ccccc12 | -4 | 49 | 92* | 0 | -5
CCOCCOC(=O)c1[nH]c2c(c1C)C(=O)CC(c1ccc(OC)c(OC)c1)C2 (configuration not stated) | 5 | 7 | 21 | 0 | -20
COc1ccc2cc3cc(C(=O)N4CCCCCC4)oc3nc2c1 | x | 27 | 54* | x | x
Cc1ccc(C)c(S(=O)(=O)Nc2ccc(O)c3ccccc23)c1 | 6 | 42 | 85* | 0 | -10
COc1ccc(-c2cc(CCCC(=O)NCc3ccccn3)no2)cc1 | -3 | 18 | 86* | 0 | -5
